Results from ChEMBL document CHEMBL4689842, “EUbOPEN Chemogenomics Library wave 1” (2021).

System: U2OS
Test: Multiplex assay against U2OS
Assay type: toxicity, cell-based
Conditions: human
Method in brief: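 Imaging took place on a CQ1 microscope at 37°C and 5% CO2 once compound had been added to live cells stained at seeding with Hoechst33342, BioTracker Green Microtubule Cytoskeleton Dye, MitoTracker Red and Annexin V Alexa Fluor 680. CellPathfinder machine-learning gating classed cells as Hoechst high-intensity objects or normal cells, classed normal cells as having healthy, pyknosed or fragmented nuclei, and classed pyknosed cells as mitotic or apoptotic. Tubulin, mitochondrial-mass and membrane-permeability phenotypes are per cents of the healthy-nucleus cells.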

[1] = 12 h, 1 µM, compound concentration 1 uM, replicate 1
[2] = 12 h, 1 µM, compound concentration 1 uM, replicate 2
[3] = 12 h, 10 µM, compound concentration 10 uM, replicate 1
[4] = 12 h, 10 µM, compound concentration 10 uM, replicate 2
[5] = 24 h, 1 µM, compound concentration 1 uM, replicate 1
[6] = 24 h, 1 µM, compound concentration 1 uM, replicate 2
[7] = 24 h, 10 µM, compound concentration 10 uM, replicate 1
[8] = 24 h, 10 µM, compound concentration 10 uM, replicate 2
[9] = 48 h, 1 µM, compound concentration 1 uM, replicate 1
[10] = 48 h, 1 µM, compound concentration 1 uM, replicate 2
[11] = 48 h, 10 µM, compound concentration 10 uM, replicate 1
[12] = 48 h, 10 µM, compound concentration 10 uM, replicate 2

CNc1cc(Oc2cc(C(=O)Nc3cc(N4CCN(C)CC4)cc(C(F)(F)F)c3)ccc2C)ncn1
Population Apoptotic (%) [1]: 32% | Population Healthy Nuclei (%) [1]: 59% | Population Hoechst High Intensity Objects (%) [1]: 11% | Population Membrane Permeable-Phenotype (%) [1]: 4% | Population Mitochondria Different-Phenotype (%) [1]: 68% | Population Mitotic Cells (%) [1]: 67% | Population Normal (%) [1]: 88% | Population Pyknosed Nuclei (%) [1]: 30% | Population Tubulin-Different-Phenotype (%) [1]: 60% | Total Cell Count [1]: 176 | Population Apoptotic (%) [2]: 54% | Population Fragmented Nuclei (%) [2]: 10% | Population Healthy Nuclei (%) [2]: 73% | Population Hoechst High Intensity Objects (%) [2]: 2% | Population Membrane Permeable-Phenotype (%) [2]: 10% | Population Mitochondria Different-Phenotype (%) [2]: 60% | Population Mitotic Cells (%) [2]: 45% | Population Normal (%) [2]: 97% | Population Pyknosed Nuclei (%) [2]: 16% | Population Tubulin-Different-Phenotype (%) [2]: 52% | Total Cell Count [2]: 56 | Population Apoptotic (%) [3]: 90% | Population Fragmented Nuclei (%) [3]: 40% | Population Healthy Nuclei (%) [3]: 10% | Population Hoechst High Intensity Objects (%) [3]: 6% | Population Membrane Permeable-Phenotype (%) [3]: 100% | Population Mitochondria Different-Phenotype (%) [3]: 100% | Population Mitotic Cells (%) [3]: 9% | Population Normal (%) [3]: 93% | Population Pyknosed Nuclei (%) [3]: 48% | Population Tubulin-Different-Phenotype (%) [3]: 100% | Total Cell Count [3]: 116 | Population Apoptotic (%) [4]: 73% | Population Fragmented Nuclei (%) [4]: 24% | Population Healthy Nuclei (%) [4]: 13% | Population Hoechst High Intensity Objects (%) [4]: 33% | Population Membrane Permeable-Phenotype (%) [4]: 58% | Population Mitochondria Different-Phenotype (%) [4]: 66% | Population Mitotic Cells (%) [4]: 26% | Population Normal (%) [4]: 66% | Population Pyknosed Nuclei (%) [4]: 61% | Population Tubulin-Different-Phenotype (%) [4]: 66% | Total Cell Count [4]: 70 | Population Apoptotic (%) [5]: 46% | Population Fragmented Nuclei (%) [5]: 11% | Population Healthy Nuclei (%) [5]: 64% | Population Hoechst High Intensity Objects (%) [5]: 9% | Population Membrane Permeable-Phenotype (%) [5]: 10% | Population Mitochondria Different-Phenotype (%) [5]: 64% | Population Mitotic Cells (%) [5]: 53% | Population Normal (%) [5]: 90% | Population Pyknosed Nuclei (%) [5]: 23% | Population Tubulin-Different-Phenotype (%) [5]: 55% | Total Cell Count [5]: 174 | Population Apoptotic (%) [6]: 50% | Population Fragmented Nuclei (%) [6]: 16% | Population Healthy Nuclei (%) [6]: 63% | Population Hoechst High Intensity Objects (%) [6]: 6% | Population Membrane Permeable-Phenotype (%) [6]: 13% | Population Mitochondria Different-Phenotype (%) [6]: 68% | Population Mitotic Cells (%) [6]: 50% | Population Normal (%) [6]: 93% | Population Pyknosed Nuclei (%) [6]: 19% | Population Tubulin-Different-Phenotype (%) [6]: 51% | Total Cell Count [6]: 58 | Population Apoptotic (%) [7]: 93% | Population Fragmented Nuclei (%) [7]: 47% | Population Healthy Nuclei (%) [7]: 3% | Population Hoechst High Intensity Objects (%) [7]: 10% | Population Membrane Permeable-Phenotype (%) [7]: 100% | Population Mitochondria Different-Phenotype (%) [7]: 100% | Population Mitotic Cells (%) [7]: 6% | Population Normal (%) [7]: 89% | Population Pyknosed Nuclei (%) [7]: 48% | Population Tubulin-Different-Phenotype (%) [7]: 100% | Total Cell Count [7]: 120 | Population Apoptotic (%) [8]: 76% | Population Fragmented Nuclei (%) [8]: 16% | Population Healthy Nuclei (%) [8]: 23% | Population Hoechst High Intensity Objects (%) [8]: 48% | Population Membrane Permeable-Phenotype (%) [8]: 80% | Population Mitochondria Different-Phenotype (%) [8]: 80% | Population Mitotic Cells (%) [8]: 23% | Population Normal (%) [8]: 51% | Population Pyknosed Nuclei (%) [8]: 60% | Population Tubulin-Different-Phenotype (%) [8]: 80% | Total Cell Count [8]: 76 | Population Apoptotic (%) [9]: 54% | Population Fragmented Nuclei (%) [9]: 21% | Population Healthy Nuclei (%) [9]: 60% | Population Hoechst High Intensity Objects (%) [9]: 6% | Population Membrane Permeable-Phenotype (%) [9]: 11% | Population Mitochondria Different-Phenotype (%) [9]: 50% | Population Mitotic Cells (%) [9]: 45% | Population Normal (%) [9]: 93% | Population Pyknosed Nuclei (%) [9]: 18% | Population Tubulin-Different-Phenotype (%) [9]: 49% | Total Cell Count [9]: 163 | Population Apoptotic (%) [10]: 50% | Population Fragmented Nuclei (%) [10]: 14% | Population Healthy Nuclei (%) [10]: 70% | Population Hoechst High Intensity Objects (%) [10]: 4% | Population Membrane Permeable-Phenotype (%) [10]: 24% | Population Mitochondria Different-Phenotype (%) [10]: 54% | Population Mitotic Cells (%) [10]: 50% | Population Normal (%) [10]: 95% | Population Pyknosed Nuclei (%) [10]: 14% | Population Tubulin-Different-Phenotype (%) [10]: 50% | Total Cell Count [10]: 51 | Population Apoptotic (%) [11]: 96% | Population Fragmented Nuclei (%) [11]: 52% | Population Healthy Nuclei (%) [11]: 2% | Population Hoechst High Intensity Objects (%) [11]: 20% | Population Membrane Permeable-Phenotype (%) [11]: 100% | Population Mitochondria Different-Phenotype (%) [11]: 100% | Population Mitotic Cells (%) [11]: 3% | Population Normal (%) [11]: 80% | Population Pyknosed Nuclei (%) [11]: 45% | Population Tubulin-Different-Phenotype (%) [11]: 100% | Total Cell Count [11]: 142 | Population Apoptotic (%) [12]: 47% | Population Fragmented Nuclei (%) [12]: 22% | Population Healthy Nuclei (%) [12]: 45% | Population Hoechst High Intensity Objects (%) [12]: 50% | Population Membrane Permeable-Phenotype (%) [12]: 89% | Population Mitochondria Different-Phenotype (%) [12]: 89% | Population Mitotic Cells (%) [12]: 52% | Population Normal (%) [12]: 50% | Population Pyknosed Nuclei (%) [12]: 31% | Population Tubulin-Different-Phenotype (%) [12]: 89% | Total Cell Count [12]: 85
